Measured values reported in BindingDB's records for doi:10.1021/acs.jmedchem.0c02249 (Lundbeck Research Usa, 2021).
pIC50, pKi: −log10 of the molar value.

Tests used:
P2X purinoceptor 7 [1] = molecular target: T1, P2X purinoceptor 7 (Mus musculus, UniProt Q9Z1M0); assay: Antagonist activity at mouse P2X7 receptor expressed in HEK293 cells assessed as inhibition of BzATP-induced calcium-flux measured after 60 mins by FLIPR analysis
T1 sequence (Q9Z1M0 whole entry): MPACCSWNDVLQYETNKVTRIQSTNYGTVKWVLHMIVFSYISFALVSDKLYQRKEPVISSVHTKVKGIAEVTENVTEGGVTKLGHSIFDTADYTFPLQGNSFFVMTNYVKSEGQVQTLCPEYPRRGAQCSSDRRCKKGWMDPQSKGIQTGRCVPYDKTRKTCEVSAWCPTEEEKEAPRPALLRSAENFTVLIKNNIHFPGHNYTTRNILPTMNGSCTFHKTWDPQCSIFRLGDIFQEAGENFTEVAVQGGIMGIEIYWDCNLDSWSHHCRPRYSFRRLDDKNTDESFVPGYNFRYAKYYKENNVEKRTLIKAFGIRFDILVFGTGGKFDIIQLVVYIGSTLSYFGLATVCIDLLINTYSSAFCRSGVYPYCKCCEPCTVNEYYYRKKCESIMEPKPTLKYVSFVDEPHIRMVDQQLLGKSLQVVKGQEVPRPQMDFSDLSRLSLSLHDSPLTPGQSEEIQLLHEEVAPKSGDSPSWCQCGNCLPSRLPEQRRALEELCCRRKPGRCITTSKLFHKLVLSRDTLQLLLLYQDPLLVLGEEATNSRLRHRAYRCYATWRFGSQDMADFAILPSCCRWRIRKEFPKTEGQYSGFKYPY
How it was run: (§1)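 Stable rat or mouse P2X7 HEK293 cells in HBSS/20 mM HEPES/2.5 mM probenecid/0.05% BSA, pH 7.4, were loaded with Fluo-4 NW (37 °C 30 min, RT 30 min). After 30 min at RT, calcium fluorescence was read by FLIPR; n ≥ 3.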

P2X purinoceptor 7 [2] = molecular target: T2, P2X purinoceptor 7 (Rattus norvegicus, UniProt Q64663); assay: Antagonist activity at rat P2X7 receptor expressed in HEK293 cells assessed as inhibition of BzATP-induced calcium-flux measured after 60 mins by FLIPR analysis; how it was run: as §1
T2 sequence (Q64663 whole entry): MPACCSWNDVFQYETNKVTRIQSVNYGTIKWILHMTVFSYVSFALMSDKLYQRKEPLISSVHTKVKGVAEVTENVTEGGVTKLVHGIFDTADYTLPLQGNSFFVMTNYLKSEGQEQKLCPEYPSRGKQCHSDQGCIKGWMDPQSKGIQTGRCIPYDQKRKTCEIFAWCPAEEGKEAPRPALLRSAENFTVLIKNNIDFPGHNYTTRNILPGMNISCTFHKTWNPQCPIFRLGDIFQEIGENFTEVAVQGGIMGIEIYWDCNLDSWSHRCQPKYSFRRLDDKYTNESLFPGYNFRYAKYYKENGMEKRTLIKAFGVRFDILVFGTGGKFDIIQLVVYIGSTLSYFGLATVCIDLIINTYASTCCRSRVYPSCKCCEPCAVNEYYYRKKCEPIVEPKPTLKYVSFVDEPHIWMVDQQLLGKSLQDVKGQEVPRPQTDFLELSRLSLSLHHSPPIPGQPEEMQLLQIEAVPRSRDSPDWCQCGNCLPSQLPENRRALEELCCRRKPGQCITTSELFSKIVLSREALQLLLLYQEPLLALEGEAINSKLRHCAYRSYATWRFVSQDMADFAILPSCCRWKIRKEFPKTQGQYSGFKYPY

P2X purinoceptor 7 [3] = molecular target: T2, P2X purinoceptor 7; assay: Displacement of [3H]-A-804598 from rat P2X7 receptor expressed in HEK293 cell membrane by in vitro binding assay
P2X purinoceptor 7 [4] = molecular target: T3, P2X purinoceptor 7 (Homo sapiens, UniProt Q99572); assay: Antagonist activity at human P2X7 receptor expressed in HEK293 cells assessed as inhibition of BzATP-induced calcium-flux measured after 60 mins by FLIPR analysis
T3 sequence (Q99572 whole entry): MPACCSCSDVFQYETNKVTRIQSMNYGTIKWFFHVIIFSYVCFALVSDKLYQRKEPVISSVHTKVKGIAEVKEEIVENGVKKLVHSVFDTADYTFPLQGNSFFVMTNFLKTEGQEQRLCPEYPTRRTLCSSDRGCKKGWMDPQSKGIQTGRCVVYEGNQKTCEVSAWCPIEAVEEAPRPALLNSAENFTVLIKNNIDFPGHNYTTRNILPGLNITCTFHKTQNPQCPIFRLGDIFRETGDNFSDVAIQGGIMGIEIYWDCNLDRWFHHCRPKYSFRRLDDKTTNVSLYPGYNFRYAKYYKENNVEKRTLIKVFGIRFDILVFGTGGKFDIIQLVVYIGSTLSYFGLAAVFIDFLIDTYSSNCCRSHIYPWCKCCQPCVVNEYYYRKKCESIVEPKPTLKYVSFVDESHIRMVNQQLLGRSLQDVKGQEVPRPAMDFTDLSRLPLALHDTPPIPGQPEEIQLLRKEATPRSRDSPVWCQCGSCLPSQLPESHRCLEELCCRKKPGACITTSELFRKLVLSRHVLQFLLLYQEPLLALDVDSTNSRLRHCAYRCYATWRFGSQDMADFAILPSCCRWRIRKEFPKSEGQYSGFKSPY

Structure (SMILES): CCOc1ccc(Nc2ccc(/C(=C3C=C/C(=[N+](/CC)Cc4cccc(S(=O)(=O)[O-])c4)C=C/3C)c3ccc(N(CC)Cc4cccc(S(=O)(=O)O)c4)cc3C)cc2)cc1 [E133]
- pIC50 (P2X purinoceptor 7 [1]): 5.89
- pIC50 (P2X purinoceptor 7 [2]): 6.70
- pKi (P2X purinoceptor 7 [3]): 6.00
- pIC50 (P2X purinoceptor 7 [4]): 5.24
